Source: PubChem BioAssay
Hits are enriched below; roughly 6.3% of the tested compounds scored in any of these assays.
M1 ag – M1 muscarinic receptor agonists, primary screen, CHO-M1 cells, Fluo-4 calcium, agonist mode | Muscarinic acetylcholine receptor M1 | B-score at 10 µM | Fluo-4 calcium fluorescence; hits give high values | 64,000 tested, 3% active;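 active = fluorescence rise, raw or as B-score row- and column-corrected plate score, outside the 99.7% band of its plate's samples, either direction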
MT1-MMP txn act – MT1-MMP promoter reporter activation – cell-based, luciferase luminescence, primary screen | 86,000 tested, 0.16% active | AID 750, 2007 | HT1080 MT1-MMP promoter luciferase reporter, overnight; hits give high values | activation factor at 10 µM;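 active = activation factor of at least 2 for MT1-MMP transcription at 10 µM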
M1 antagonist – antagonists of rat M1 muscarinic receptor; CHO-M1 cells, Fluo-4 calcium, ACh EC80 antagonist mode; hits give low values; 64,000 tested, 3.4% active; B-score at 10 µM; Muscarinic acetylcholine receptor M1 (Rattus norvegicus), P08482;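 active = calcium fluorescence response, raw or row-and-column corrected B-score, differing from the plate sample mean either way at a set confidence level, mostly lower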
SF-1 act – activators of human SF-1, primary screen, cell-based, CHO-K1, Gal4-SF-1 LBD, luciferase luminescence. activation, % at 10 µM. Steroidogenic factor 1 (Homo sapiens), Q13285. 65,000 tested, 1.9% active. AID 522, 2006. CHO-K1 Gal4-SF-1 LBD luciferase reporter; % increase over DMSO SF-1-specific signal;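 active = activation above the mean activation of all tested compounds plus 3 SD, cut at about 50% in these data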
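Assay system: CHO-K1 cells co-transfected with Gal4 DBD–human SF-1 LBD, 5xGal4 luciferase reporter; doses: 10 µM only; incubation: 20 h compound exposure at 37 °C after 1 h cell settling; signal: luciferase light emission; evaluation: percent activation versus DMSO; repeats: one test per compound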
RORA act – activators of orphan receptor RORA, primary screen, cell-based, luminescence; CHO-K1 Gal4-RORA LBD luciferase reporter; percent increase over mock-subtracted basal signal; activation, % at 10 µM; 65,000 tested, 1.5% active; AID 560, 2006;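 active = activation above the mean of all tested compounds plus 3 SD, cut at about 49% in these data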;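 also: 0% = DMSO-treated RORA cells and 100% = added signal equal to DMSO minus mock-transfected cells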
Target sequence (P35398 whole entry, looked up, the tested form may be a part): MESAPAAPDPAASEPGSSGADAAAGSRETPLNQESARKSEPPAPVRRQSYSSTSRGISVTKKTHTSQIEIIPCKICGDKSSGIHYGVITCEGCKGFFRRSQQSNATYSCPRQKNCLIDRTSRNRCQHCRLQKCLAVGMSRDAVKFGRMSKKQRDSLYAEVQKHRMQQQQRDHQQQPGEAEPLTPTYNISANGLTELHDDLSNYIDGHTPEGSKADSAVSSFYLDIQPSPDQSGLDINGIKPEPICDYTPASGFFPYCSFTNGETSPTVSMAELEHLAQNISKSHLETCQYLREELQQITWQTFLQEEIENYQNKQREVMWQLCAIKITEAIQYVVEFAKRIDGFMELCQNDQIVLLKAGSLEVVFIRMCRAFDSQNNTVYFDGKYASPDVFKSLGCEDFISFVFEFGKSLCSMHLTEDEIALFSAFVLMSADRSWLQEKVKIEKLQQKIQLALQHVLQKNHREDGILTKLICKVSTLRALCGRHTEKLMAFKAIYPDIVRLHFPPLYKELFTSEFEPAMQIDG
M1 ag confirm – rat M1 muscarinic receptor agonists, confirmation, CHO-M1 cells, Fluo-4 calcium, duplicate retest | shares compounds with M1 ag | Fluo-4 calcium fluorescence, agonist mode; actives lie on both sides | fluorescence change (max-min) at 10 µM | 1,700 tested, 19% active | AID 1488, 2009;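 active = fluorescence change differs from the solvent-only DMSO control mean at a set confidence level in both duplicate runs; inconclusive = differs from solvent-only control mean in just one of two runs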;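 also: an EC20 dose of acetylcholine follows compound addition during the same imaging run; raw fluorescence intensity difference in instrument units with no normalization to controls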
M4 agonist ctr – agonist activity at rat M4 receptor, confirmation, counter-screen for M1 allosteric modulator project, cell-based, agonist mode; shares compounds with M1 ag; CHO M4/Gqi5 cells, Fluo-4 calcium fluorescence; actives lie on both sides; fluorescence change (max-min) at 10 µM; 1,700 tested, 9% active; AID 1741, 2009;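 active = fluorescence change differing from the plate's solvent-only control wells at 99.7% confidence in both duplicates, whether higher or lower; inconclusive = differs from solvent controls in only one of two duplicates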
* = called active by the depositor; ? = inconclusive; . = no result shown.

SMILES	M1 ag	MT1-MMP txn act	M1 antagonist	SF-1 act	RORA act	M1 ag confirm	M4 agonist ctr
CCN1CCN(Cc2ccc(NC(=O)Nc3ccccc3)cc2)CC1	6.5*	0.9	-0.66	42	16	-15	-46
COc1ccccc1-n1c(C)nnc1SCC(=O)NCc1ccccc1	.	1.2	.	.	.	.	.
O=C(O)c1ccc(Cn2cc(Cl)cn2)cc1	-0.17	0.9	-0.49	5	-5	.	.
CCC(C)(C)NC(=O)CN(C(=O)CNS(=O)(=O)c1ccc(C)cc1)c1ccc2c(c1)OCCO2	2.6	1.1	1.4	16	-7	.	.
CCOC(=O)C1=C(N)Oc2cc(C)n(CCc3ccc(OC)c(OC)c3)c(=O)c2C1c1cccnc1 (configuration not stated)	8.5*	1	-0.65	5	-24	?	-67
OCCN(CCO)c1ncnc2c1sc1nc(N3CCOCC3)c3c(c12)CCCC3	4.9	1	-1.9	26	2	.	.
COc1ccc(N=CC2=C(Nc3ccc(OC)cc3)c3c(C)nn(-c4ccccn4)c3CC2)cc1	.	1.3	.	.	.	.	.
COc1ccccc1-c1noc(-c2ccccc2C(=O)Nc2ccccc2)n1	0.23	1.1	0.22	14	4	.	.
COc1cc(-c2nc3cnccn3c2Nc2ccccc2)ccc1O	5.5*	1.1	-1.7	13	9	-28	-26
CCOC(=O)N1CCN(C(=O)CSc2nc3ccccc3c(=O)n2-c2ccccc2)CC1	3.8*	1.2	0.53	2	-2	?	?
Oc1ccccc1Nc1ncnc2c1oc1ccccc12	0.6	1.4	-1.2	2	22	.	.
COc1ccc(OC)c(C(=O)CSc2nnc(Cc3cccs3)n2CCc2ccccc2)c1	.	1.2	.	.	.	.	.
COc1ccccc1N1CCN(C(=O)c2ccc(S(=O)(=O)N3CCCCCC3)cc2)CC1	0.24	1	-0.89	0	-13	.	.
CCN(CC)c1ccc2c(c1)CCCN2	-1.6	1.1	-1.4	-5	-25	.	.
CC1CC(C)CN(c2nc3c(c(=O)[nH]c(=O)n3C)n2CCSc2nc3ccccc3o2)C1 (configuration not stated)	-1.5	1	-0.00083	9	7	.	.
Cc1ccc(-n2nc(-c3cccnc3)cc2C(=O)N2CCOCC2)c(C)c1	20*	1.1	-0.3	2	2	?	-26
CCOC(=O)c1[nH]c2cc(OC)c(OC)cc2c1NC(=O)C(C)N1CCN(Cc2ccccc2)CC1 (configuration not stated)	3.8*	1.2	-4.3*	-12	-21	?	-31
c1ccc(CNc2nnnn2-c2ccccc2)cc1	.	1.2	.	.	.	.	.
COC(=O)c1ccc(C23CC4(C2)[C@H](CN(CC2CCCCC2)[C@@H]4c2ccccc2)C3c2ccccc2)cc1 (some centres not stated)	.	1	.	.	.	.	.
COc1ccc(N=c2oc3c(OC)cccc3cc2C(=O)NCc2ccco2)cc1OC	15*	1	0.31	31	12	18	-1.8
COCc1[nH]nc2c1C(c1ccccc1Cl)C(C#N)=C(N)O2 (configuration not stated)	1.5*	1	0.045	-7	-13	-8.9	-18
Cc1cc2c(c(=O)o1)C1(C(=O)N(CC(=O)O)c3ccccc31)C(C#N)=C(N)O2 (configuration not stated)	18*	1	-0.11	-13	-6	60*	54
Cc1cc(N)n2nc(-c3ccccc3)cc2n1	1.3	.	0.35	.	.	.	.
CCN1C(=O)/C(=C/N2CCc3ccccc32)SC1=S	87*	1.8	-1.4	31	42	528*	491*
